Laboratory results from ChEMBL document CHEMBL4765366, “Targeting fungal virulence factor by small molecules: Structure-based discovery of novel secreted aspartic protease 2 (SAP2) inhibitors” (Eur J Med Chem, 2020).

Assays:
Candida albicans = assay: Inhibition of recombinant Candida albicans SAP2 at 100 uM using Dabcyl-Arg-Lys-Pro-Ala-Leu-Phe-Phe-Arg-Leu-Glu (EDANS)-Arg-OH as substrate incubated for 30 mins followed by substrate addition and measured after 30 mins by spectrophotometry relative to control; details: time 60.0 min
Summary of the method: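 FRET assay with purified expressed C. albicans SAP2 in 50 mM sodium citrate, 50 mM NaCl, pH 4.5. Compound (diluted in DMSO) was preincubated with enzyme 30 min before adding the Dabcyl/EDANS peptide substrate (18.75 μM solution in DMSO). Reaction ran 30 min at 30 °C, then fluorescence was read at ex 340, em 485 nm. Pepstatin A was the positive control.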

[1] = Inhibition of recombinant Candida albicans SAP2 using Dabcyl-Arg-Lys-Pro-Ala-Leu-Phe-Phe-Arg-Leu-Glu (EDANS)-Arg-OH as substrate incubated for 30 mins followed by substrate addition and measured after 30 mins by spectrophotometry

| Structure (SMILES) | inhibition (Candida albicans) [%] | IC50 [1] [µM] |
| --- | --- | --- |
| O=C(O)COc1ccccc1/C=C1\C(=O)N(c2ccc(F)cc2)N=C1c1ccccc1 | 46 |  |
| O=C(O)COc1ccc(/C=C2\C(=O)N(c3ccccc3)N=C2c2ccccc2)cc1 | 94 | 18.2 |
| Cc1ccc(-c2ccc3c(c2)N(Cc2ccc(F)cc2)C(=O)/C3=C/c2ccc(OCC(=O)O)cc2OCC(=O)O)cc1 | 58 |  |
| Cc1ccc(N2N=C(c3ccccc3)/C(=C/c3ccc(OCC(=O)O)cc3)C2=O)cc1 | 93 | 21.6 |
| Cc1ccc(CN2C(=O)/C(=C\c3ccc(OCC(=O)O)cc3OCC(=O)O)N(Cc3ccc(C)cc3)C2=O)cc1 | 91 | 23.8 |
| O=C(O)COc1ccc(/C=C2\C(=O)N(c3ccc(F)cc3)N=C2c2ccccc2)cc1 | 71 | 39.6 |
| COc1ccc(N2N=C(c3ccccc3)/C(=C/c3ccc(OCC(=O)O)cc3)C2=O)cc1 | 95 | 20.4 |
| COc1ccc(N2N=C(c3ccccc3)/C(=C/c3ccc(OCC(=O)O)c(OCC(=O)O)c3)C2=O)cc1 | 88 | 21.5 |
| O=C(O)COc1ccc(/C=C2\C(=O)N(c3cccc(Cl)c3)N=C2c2ccccc2)cc1 | 90 | 26.4 |
| CCOc1ccc(/C=C2\C(=O)N(c3ccccc3)N=C2c2ccccc2)cc1 | 5 |  |
| O=C(O)COc1ccc(/C=C2\C(=O)N(c3ccc(Cl)cc3)N=C2c2ccccc2)cc1OCC(=O)O | 70 | 46.9 |
| O=C(O)COc1ccccc1/C=C1\C(=O)N(c2ccc(Cl)cc2)N=C1c1ccccc1 | 60 | 75.2 |
| CCc1ccc(/C=C2\C(=O)N(c3ccccc3)N=C2c2ccccc2)cc1 | 7 |  |
| COc1cc([C@H]2C(C(=O)c3ccc([N+](=O)[O-])cc3)=C(O)C(=O)N2CCCCCC(=O)O)ccc1O |  | 64 |

Further lines, results first:

| inhibition (Candida albicans) [%] | IC50 [1] [µM] | Structure (SMILES) |
| --- | --- | --- |
| 99 | 11.5 | O=C(O)COc1ccc(/C=C2\C(=O)N(c3cccc(Cl)c3)N=C2c2ccccc2)c(OCC(=O)O)c1 |
| 10 |  | O=C1/C(=C\c2ccc(Br)cc2)C(c2ccccc2)=NN1c1ccccc1 |
| 85 | 22.3 | Cc1ccc(N2N=C(c3ccccc3)/C(=C/c3ccc(OCC(=O)O)c(OCC(=O)O)c3)C2=O)cc1 |
| 96 | 13 | O=C(O)COc1ccc(/C=C2\C(=O)N(c3ccc(Cl)cc3)N=C2c2ccccc2)cc1 |
| 82 | 22.7 | O=C(O)COc1ccc(/C=C2\C(=O)N(c3cccc(Cl)c3)N=C2c2ccccc2)cc1OCC(=O)O |
| 83 | 33.7 | O=C(O)COc1ccc(/C=C2\C(=O)N(c3ccc(F)cc3)N=C2c2ccccc2)cc1OCC(=O)O |
| 100 | 0.022 | CC(C)CC(=O)N[C@H](C(=O)N[C@H](C(=O)N[C@@H](CC(C)C)[C@@H](O)CC(=O)N[C@@H](C)C(=O)N[C@@H](CC(C)C)[C@@H](O)CC(=O)O)C(C)C)C(C)C [PEPSTATIN] |
| 12 |  | O=C1/C(=C\c2ccc(O)cc2)C(c2ccccc2)=NN1c1ccccc1 |
| 99 | 13.5 | Cc1ccc(N2N=C(c3ccccc3)/C(=C/c3ccc(OCC(=O)O)cc3OCC(=O)O)C2=O)cc1 |
| 70 | 55.5 | O=C(O)COc1ccccc1/C=C1\C(=O)N(c2cccc(Cl)c2)N=C1c1ccccc1 |
| 86 | 32.7 | O=C(O)COc1ccc(/C=C2\C(=O)N(c3ccc(F)cc3F)N=C2c2ccccc2)c(OCC(=O)O)c1 |
| 11 |  | CN(C)c1ccc(/C=C2\C(=O)N(c3ccccc3)N=C2c2ccccc2)cc1 |
| 29 |  | COc1ccc(CN2C(=O)/C(=C/c3ccc(OCC(=O)O)cc3OCC(=O)O)c3ccc(-c4ccc(C)cc4)cc32)cc1 |
| 93 | 17.9 | O=C(O)COc1ccc(/C=C2\C(=O)N(c3ccc(F)cc3)N=C2c2ccccc2)c(OCC(=O)O)c1 |
| 94 | 15.7 | COc1ccc(N2N=C(c3ccccc3)/C(=C/c3ccc(OCC(=O)O)cc3OCC(=O)O)C2=O)cc1 |
|  | 46.1 | CCn1cc(/C=C(\NC(=O)c2ccccc2OC)C(=O)NCCO)c2ccccc21 |
